Experimental findings from ChEMBL document CHEMBL1142735, “Discovery of a new series of centrally active tricyclic isoxazoles combining serotonin (5-HT) reuptake inhibition with alpha2-adrenoceptor blocking activity” (J Med Chem, 2005) are described below.

Assay [1] addresses Rattus norvegicus. Briefly: Effective dose concentration for antagonism ofpCA-Induced excitation was determined by subcutaneous administration. Type of assay: functional, organism-based. In a few lines: (§1)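 Male Wistar rats (200-250 g), fasted overnight, given test compound or solvent sc before challenge. Loss of righting induced by medetomidine 0.10 mg/kg iv; reversal means no loss of righting. Excitation induced by pCA 5 mg/10 mL/kg sc and scored 0-3 over 15 min starting 45 min after pCA; inhibition means score <2.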

In assay [2] the target is Rattus norvegicus. The experiment in a line: Effective dose concentration for reversal of medetomidine-Induced loss of righting was determined by subcutaneous administration. Type of assay: functional, organism-based. In a few lines: as §1
In assay [3] the target is Sodium-dependent serotonin transporter (Homo sapiens, UniProt P31645). The experiment in a line: Binding affinity for serotonin transporter. A digest of the protocol:
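Human platelet membranes (50 µg protein) in 50 mM Tris-HCl pH 7.4 with 120 mM NaCl and 5 mM KCl. Competition against [3H]paroxetine (0.5 nM), 60 min at 25 °C. Nonspecific binding defined with imipramine (1 µM). Filtration over 0.1% PEI-presoaked GF/B, washed with incubation buffer. Sigmoidal fit of specific binding; Ki via Cheng-Prusoff.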

In assay [4] the target is T1, Alpha-2C adrenergic receptor (Homo sapiens, UniProt P18825).
T1 sequence (P18825 whole entry): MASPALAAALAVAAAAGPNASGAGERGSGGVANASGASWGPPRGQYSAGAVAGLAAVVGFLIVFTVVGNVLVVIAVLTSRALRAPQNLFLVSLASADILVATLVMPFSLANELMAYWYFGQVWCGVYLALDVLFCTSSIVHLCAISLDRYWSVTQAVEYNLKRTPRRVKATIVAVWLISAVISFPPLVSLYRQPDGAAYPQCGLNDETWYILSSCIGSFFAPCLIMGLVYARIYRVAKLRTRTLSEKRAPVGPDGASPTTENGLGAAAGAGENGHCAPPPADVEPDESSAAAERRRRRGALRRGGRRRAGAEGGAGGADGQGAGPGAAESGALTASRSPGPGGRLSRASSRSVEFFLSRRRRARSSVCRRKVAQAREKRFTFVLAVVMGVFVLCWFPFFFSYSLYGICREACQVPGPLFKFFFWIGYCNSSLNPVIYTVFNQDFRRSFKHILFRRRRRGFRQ
Briefly: Binding affinity for alpha-2C adrenergic receptor. In a few lines:
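Human alpha2C receptor stably expressed in CHO cell membranes (5-10 µg protein) in 25 mM glycylglycine, pH 7.6. Competition against [3H]rauwolscine (1 nM), 30 min at 25 °C. Nonspecific binding defined with spiroxatrine (1 µM). Rapid filtration over GF/B, washed with ice-cold 50 mM Tris-HCl pH 8.0, scintillation counting. Sigmoidal curves fitted; Ki by Cheng-Prusoff.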

For assay [5], the target named is 5-hydroxytryptamine receptor 2A (Homo sapiens, UniProt P28223). The experiment in a line: Inhibition of [125I]- R91150 binding to 5-hydroxytryptamine 2A receptor. In a few lines: (§2)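 Radioligand competition binding on membranes from cell lines carrying the human target, incubated with the labelled ligand under optimized conditions. Separation by filtration, except α1A and D3, which used scintillation proximity assay.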

For assay [6], the target named is T2, Adrenergic receptor alpha-1 (Homo sapiens, UniProt P35348+P25100+P35368).
T2 sequence (P35348 whole entry): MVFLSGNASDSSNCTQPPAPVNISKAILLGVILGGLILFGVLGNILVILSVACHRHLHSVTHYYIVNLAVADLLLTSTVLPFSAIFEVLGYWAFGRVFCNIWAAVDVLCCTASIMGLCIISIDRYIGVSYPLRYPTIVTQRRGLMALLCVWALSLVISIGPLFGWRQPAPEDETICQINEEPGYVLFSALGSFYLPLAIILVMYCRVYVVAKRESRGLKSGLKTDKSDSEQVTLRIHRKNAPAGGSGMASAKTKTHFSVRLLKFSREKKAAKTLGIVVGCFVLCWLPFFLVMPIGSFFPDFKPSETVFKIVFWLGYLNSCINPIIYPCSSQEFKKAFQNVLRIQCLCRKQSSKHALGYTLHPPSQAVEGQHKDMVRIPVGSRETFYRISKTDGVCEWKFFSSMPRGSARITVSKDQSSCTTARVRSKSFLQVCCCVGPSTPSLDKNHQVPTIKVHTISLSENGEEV
T2 sequence (P25100 whole entry): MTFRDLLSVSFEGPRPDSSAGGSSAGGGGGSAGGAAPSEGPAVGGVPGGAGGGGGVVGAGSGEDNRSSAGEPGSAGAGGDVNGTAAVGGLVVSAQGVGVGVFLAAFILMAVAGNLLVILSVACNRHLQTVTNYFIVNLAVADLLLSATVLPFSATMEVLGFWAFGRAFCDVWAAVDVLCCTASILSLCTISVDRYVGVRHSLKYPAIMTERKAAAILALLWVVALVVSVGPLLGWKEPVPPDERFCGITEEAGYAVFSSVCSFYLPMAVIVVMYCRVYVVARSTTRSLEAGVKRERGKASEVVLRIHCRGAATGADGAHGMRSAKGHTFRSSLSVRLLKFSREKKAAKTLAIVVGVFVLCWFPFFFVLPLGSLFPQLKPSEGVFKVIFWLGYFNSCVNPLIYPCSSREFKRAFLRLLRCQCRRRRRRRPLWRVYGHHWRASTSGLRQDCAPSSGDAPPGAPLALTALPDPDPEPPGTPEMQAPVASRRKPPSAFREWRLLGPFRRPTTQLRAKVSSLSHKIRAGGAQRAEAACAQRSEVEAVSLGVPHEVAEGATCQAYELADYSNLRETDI
T2 sequence (P35368 whole entry): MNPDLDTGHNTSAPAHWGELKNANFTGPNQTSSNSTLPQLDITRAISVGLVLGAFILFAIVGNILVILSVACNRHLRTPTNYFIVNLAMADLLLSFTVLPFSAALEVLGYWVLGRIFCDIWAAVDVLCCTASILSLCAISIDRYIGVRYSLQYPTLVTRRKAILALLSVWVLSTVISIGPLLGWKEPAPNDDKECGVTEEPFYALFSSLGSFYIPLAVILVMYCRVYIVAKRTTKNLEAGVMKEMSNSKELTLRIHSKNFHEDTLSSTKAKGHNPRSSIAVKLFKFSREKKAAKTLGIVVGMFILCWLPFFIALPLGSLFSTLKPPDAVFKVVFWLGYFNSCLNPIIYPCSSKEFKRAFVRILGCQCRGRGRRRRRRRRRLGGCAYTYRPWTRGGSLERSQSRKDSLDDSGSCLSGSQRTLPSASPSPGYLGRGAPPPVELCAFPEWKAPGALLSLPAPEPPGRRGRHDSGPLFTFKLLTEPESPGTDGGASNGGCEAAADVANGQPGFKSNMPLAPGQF
Briefly: Inhibition of [3H]- prazosin binding to alpha-1 adrenergic receptor. Format: protein assay. In a few lines:
as §2

In assay [7] the target is Norepinephrine transporter (Rattus norvegicus, UniProt Q9WTR4). Briefly: Inhibition of [3H]-nisoxetine binding to Norepinephrine transporter from rat cortex. In a few lines:
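Radioligand competition on rat cortex membranes, incubated under optimized conditions. Stopped by rapid filtration. Ki by Cheng-Prusoff.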

The target of assay [8] is 5-hydroxytryptamine receptor 7 (Homo sapiens, UniProt P34969). Briefly: Inhibition of [3H]5-HT binding to 5-hydroxytryptamine 7 receptor. A digest of the protocol: as §2
The target of assay [9] is Sodium-dependent dopamine transporter (Rattus norvegicus, UniProt P23977). Briefly: Inhibition of [3H]WIN-35428 binding to Dopamine transporter of rat striatum. Type of assay: tissue-based. In a few lines:
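Competition binding using rat striatum membranes incubated with the radioligand under optimized conditions, separated by filtration.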

For assay [10], the target named is T3, 5-hydroxytryptamine receptor 1A (Homo sapiens, UniProt P08908).
T3 sequence (P08908 whole entry): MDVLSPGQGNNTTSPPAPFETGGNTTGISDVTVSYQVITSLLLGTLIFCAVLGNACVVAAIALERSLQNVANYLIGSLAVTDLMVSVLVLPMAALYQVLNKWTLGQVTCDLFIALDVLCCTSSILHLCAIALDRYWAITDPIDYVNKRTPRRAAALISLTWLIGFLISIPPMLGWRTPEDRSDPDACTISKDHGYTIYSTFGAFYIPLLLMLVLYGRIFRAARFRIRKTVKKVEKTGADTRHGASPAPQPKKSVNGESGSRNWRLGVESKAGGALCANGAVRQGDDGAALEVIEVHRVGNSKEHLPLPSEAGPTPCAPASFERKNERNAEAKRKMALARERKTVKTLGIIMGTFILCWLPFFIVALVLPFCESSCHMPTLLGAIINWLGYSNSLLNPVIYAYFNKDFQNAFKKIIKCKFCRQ
The experiment in a line: Inhibition of [3H]8-OH-DPAT binding to 5-hydroxytryptamine 1A receptor. A digest of the protocol:
as §2

Assay [11] concerns the target T4, 5-hydroxytryptamine receptor 2C (Homo sapiens, UniProt P28335).
T4 sequence (P28335 whole entry): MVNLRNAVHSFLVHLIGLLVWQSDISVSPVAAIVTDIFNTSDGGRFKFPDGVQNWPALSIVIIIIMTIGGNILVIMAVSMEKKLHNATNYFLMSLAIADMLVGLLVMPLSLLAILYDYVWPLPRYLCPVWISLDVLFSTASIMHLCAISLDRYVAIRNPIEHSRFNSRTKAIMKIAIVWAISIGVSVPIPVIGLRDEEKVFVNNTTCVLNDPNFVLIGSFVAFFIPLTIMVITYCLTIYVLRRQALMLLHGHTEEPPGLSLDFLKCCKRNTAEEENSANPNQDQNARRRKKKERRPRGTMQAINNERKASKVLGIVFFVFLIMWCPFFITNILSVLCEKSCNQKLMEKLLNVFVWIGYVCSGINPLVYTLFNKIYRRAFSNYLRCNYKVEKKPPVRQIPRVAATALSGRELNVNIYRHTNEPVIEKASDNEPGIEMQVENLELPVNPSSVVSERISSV
Briefly: Inhibition of [3H]- mesulergine binding to 5-hydroxytryptamine 2C receptor. In a few lines:
as §2

The next assay deals with D(2) dopamine receptor (Homo sapiens, UniProt P14416). Briefly: Inhibition of [3H]spiperone binding to Dopamine receptor D2. In a few lines:
as §2

Another assay addresses Histamine H1 receptor (Homo sapiens, UniProt P35367). Briefly: Inhibition of [3H]pyrilamine binding to Histamine H1 receptor. A digest of the protocol:
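Radioligand competition on membranes from a cell line transfected with the human target, incubated under optimized conditions. Stopped by rapid filtration. Ki by Cheng-Prusoff.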

For assay [12], the system named is Rattus norvegicus. The experiment in a line: Effective dose for antagonism ofpCA-Induced excitation was determined by oral administration. Type of assay: functional. In a few lines:
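Oral pretreatment of overnight-fasted male Wistar rats (200-250 g), then medetomidine 0.10 mg/kg iv (reversal means no loss of righting) or pCA 5 mg/kg sc (excitation scored 0-3 over 15 min from 45 min after pCA; inhibition means score <2). Doses taken from a geometric series.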

A further assay concerns the target T5, D(4) dopamine receptor (Homo sapiens, UniProt P21917).
T5 sequence (P21917 whole entry): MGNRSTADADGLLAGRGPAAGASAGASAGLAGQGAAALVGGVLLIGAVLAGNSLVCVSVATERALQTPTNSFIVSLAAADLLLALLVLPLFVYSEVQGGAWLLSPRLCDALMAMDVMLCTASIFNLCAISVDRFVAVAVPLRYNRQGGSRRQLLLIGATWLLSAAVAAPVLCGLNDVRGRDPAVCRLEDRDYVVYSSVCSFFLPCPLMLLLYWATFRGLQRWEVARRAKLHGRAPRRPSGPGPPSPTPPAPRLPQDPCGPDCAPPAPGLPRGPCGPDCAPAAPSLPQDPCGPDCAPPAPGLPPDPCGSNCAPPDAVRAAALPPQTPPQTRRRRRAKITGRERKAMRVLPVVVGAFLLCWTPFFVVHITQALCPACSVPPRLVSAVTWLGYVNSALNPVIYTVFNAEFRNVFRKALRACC
The experiment in a line: Inhibition of [3H]spiperone binding to Dopamine receptor D4. A digest of the protocol: as §2

The ED50 is the dose that gives a 50% effect, or the effect in half of the subjects. In general, Ki refers to the dissociation constant of the complex between target and ligand, obtained from inhibition or displacement. Higher therefore signals weaker binding.

Chain of Norepinephrine transporter (Q9WTR4 whole entry): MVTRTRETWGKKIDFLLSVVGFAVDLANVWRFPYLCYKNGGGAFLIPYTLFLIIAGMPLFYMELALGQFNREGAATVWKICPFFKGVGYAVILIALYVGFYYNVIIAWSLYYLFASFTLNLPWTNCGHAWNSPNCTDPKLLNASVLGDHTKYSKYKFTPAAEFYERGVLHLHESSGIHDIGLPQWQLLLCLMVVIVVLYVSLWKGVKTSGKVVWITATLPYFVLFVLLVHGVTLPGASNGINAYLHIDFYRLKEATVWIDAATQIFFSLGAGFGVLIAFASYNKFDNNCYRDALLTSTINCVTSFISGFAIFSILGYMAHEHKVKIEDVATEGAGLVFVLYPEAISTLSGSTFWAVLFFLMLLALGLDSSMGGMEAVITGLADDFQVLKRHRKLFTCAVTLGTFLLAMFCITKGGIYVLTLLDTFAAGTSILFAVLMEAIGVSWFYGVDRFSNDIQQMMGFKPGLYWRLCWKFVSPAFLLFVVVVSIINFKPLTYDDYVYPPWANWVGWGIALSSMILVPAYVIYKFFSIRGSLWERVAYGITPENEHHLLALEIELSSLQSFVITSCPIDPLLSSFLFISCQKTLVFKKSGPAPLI
Chain of D(2) dopamine receptor (P14416 whole entry): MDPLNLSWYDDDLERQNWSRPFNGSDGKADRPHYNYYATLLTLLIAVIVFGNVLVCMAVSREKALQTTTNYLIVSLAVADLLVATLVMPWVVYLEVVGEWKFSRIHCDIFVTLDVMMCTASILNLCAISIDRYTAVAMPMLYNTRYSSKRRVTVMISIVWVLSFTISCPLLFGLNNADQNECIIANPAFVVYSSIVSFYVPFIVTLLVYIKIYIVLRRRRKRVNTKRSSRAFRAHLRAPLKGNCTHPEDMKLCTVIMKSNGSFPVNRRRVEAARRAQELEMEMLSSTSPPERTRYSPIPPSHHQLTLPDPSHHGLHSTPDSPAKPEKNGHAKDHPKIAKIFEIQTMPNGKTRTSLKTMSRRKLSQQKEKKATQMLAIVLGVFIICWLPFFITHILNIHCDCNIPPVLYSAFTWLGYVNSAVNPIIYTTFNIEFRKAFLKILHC
Chain of 5-hydroxytryptamine receptor 2A (P28223 whole entry): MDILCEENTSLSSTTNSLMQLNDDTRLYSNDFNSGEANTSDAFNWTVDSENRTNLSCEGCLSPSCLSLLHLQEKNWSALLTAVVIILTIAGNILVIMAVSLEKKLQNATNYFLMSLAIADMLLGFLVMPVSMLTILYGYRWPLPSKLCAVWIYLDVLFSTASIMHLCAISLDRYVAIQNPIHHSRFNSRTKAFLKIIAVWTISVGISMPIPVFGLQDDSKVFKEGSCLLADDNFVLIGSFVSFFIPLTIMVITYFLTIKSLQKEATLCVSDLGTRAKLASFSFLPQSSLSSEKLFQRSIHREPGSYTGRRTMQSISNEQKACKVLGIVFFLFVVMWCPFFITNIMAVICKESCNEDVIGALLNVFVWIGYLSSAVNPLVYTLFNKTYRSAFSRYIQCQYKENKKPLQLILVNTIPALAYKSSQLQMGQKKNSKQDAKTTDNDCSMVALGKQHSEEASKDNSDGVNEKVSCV
Chain of Histamine H1 receptor (P35367 whole entry): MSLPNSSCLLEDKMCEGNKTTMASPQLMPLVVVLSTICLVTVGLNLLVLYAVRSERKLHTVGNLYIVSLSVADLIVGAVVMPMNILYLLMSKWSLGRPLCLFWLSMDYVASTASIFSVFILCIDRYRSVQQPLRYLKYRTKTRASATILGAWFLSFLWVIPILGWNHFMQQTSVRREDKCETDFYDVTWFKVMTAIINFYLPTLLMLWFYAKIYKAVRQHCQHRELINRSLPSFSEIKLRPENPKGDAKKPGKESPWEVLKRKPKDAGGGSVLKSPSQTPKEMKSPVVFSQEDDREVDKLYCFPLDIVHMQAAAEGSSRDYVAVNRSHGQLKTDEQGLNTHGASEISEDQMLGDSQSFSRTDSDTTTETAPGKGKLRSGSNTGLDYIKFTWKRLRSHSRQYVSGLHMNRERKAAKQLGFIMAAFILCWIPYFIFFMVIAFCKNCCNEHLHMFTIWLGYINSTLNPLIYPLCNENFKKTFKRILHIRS
Chain of Sodium-dependent dopamine transporter (P23977 whole entry): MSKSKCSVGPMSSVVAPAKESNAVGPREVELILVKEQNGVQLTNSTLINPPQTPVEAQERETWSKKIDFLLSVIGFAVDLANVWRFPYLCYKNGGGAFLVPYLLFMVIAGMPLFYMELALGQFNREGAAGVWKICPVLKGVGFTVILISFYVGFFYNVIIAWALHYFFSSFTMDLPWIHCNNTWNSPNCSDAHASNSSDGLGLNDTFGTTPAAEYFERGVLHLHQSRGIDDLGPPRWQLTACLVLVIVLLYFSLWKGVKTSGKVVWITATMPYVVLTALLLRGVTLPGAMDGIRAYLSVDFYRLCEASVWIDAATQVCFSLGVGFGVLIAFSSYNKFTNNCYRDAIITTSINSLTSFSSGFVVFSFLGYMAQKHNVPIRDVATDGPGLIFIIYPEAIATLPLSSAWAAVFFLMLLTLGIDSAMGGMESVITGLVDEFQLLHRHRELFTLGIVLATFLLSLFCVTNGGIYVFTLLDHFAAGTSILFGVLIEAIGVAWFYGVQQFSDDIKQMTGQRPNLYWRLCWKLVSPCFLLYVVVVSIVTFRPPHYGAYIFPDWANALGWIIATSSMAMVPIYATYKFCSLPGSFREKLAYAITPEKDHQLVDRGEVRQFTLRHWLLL
Chain of Sodium-dependent serotonin transporter (P31645 whole entry): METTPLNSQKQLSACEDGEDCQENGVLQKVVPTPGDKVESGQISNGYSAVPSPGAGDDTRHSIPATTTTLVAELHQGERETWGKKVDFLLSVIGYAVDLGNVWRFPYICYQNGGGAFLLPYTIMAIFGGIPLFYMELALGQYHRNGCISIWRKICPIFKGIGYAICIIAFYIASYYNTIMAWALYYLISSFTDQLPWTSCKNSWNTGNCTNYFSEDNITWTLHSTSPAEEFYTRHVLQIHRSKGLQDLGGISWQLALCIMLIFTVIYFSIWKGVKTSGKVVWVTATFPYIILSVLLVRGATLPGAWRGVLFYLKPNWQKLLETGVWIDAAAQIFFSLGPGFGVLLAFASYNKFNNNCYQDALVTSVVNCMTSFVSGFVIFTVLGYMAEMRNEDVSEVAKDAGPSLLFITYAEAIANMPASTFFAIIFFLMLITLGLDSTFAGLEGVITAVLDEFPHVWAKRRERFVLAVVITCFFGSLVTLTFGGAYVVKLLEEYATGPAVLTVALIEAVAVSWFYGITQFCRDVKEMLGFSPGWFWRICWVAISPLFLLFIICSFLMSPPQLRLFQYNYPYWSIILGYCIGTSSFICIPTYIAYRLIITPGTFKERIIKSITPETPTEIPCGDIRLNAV
Chain of 5-hydroxytryptamine receptor 7 (P34969 whole entry): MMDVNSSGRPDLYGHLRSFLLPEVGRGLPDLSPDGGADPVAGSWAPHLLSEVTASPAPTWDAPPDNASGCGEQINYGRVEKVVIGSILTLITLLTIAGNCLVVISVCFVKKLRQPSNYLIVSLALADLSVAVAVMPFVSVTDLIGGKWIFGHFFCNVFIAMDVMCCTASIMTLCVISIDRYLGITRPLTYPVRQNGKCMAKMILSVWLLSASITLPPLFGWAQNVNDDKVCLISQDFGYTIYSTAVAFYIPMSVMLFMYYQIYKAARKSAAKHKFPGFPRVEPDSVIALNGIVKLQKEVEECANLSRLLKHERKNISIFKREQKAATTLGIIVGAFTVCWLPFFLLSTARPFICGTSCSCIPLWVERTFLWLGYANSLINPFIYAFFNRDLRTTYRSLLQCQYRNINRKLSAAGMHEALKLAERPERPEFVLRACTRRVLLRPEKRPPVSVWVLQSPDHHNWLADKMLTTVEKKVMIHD

Regarding `COc1cc2c(cc1OC)C1=NO[C@@H](CN3CCN(C/C=C(\C)c4ccccc4)CC3)[C@@H]1CN2`, the ED50 on Rattus norvegicus [1] turned out to be 7.9 mg/kg; at Rattus norvegicus [2], 2.5 mg/kg. Besides, the Ki in assay [3] was 15 nM; in [4] it was 3.6 nM.
`Fc1ccc2c(c1)CC(CC1CN=CN1)C2` (stereo not drawn): the Ki in assay [5] was above 1000 nM; in assay [6] it was above 1000 nM; in [7], 365 nM; in [8], above 1000 nM; in assay [9] it was above 1000 nM; in [10] it was 770 nM. In addition, the Ki (in assay [11]; at D(2) dopamine receptor; at Histamine H1 receptor) was above 1000 nM in each case.
Regarding `COc1cccc2c1CCC[C@H]2CN(C)CCc1ccc2ccoc2c1`, the ED50 in the assay on Rattus norvegicus [12] was above 10 mg/kg. Besides, the Ki in [5], in assay [6], in [7], in [9], in [10] and in [11] was above 1000 nM each time. Further, the Ki on D(2) dopamine receptor is above 1000 nM; on D(4) dopamine receptor, 234 nM; on Histamine H1 receptor, above 1000 nM.
